Source: ChEMBL document CHEMBL1141075, “4-Oxo-4,7-dihydrothieno[2,3-b]pyridines as non-nucleoside inhibitors of human cytomegalovirus and related herpesvirus polymerases” (J Med Chem, 2005)

Key:
[1] = test system: HFF; test: Antiviral activity against human cytomegalovirus (Davis strain) grown on human foreskin fibroblast cells determined by reduction in plaque formation upon incubation at 37 degrees C with the compound dissolved in DMSO; assay type: functional, cell-based
[2] = molecular target: T1, DNA polymerase alpha catalytic subunit (Homo sapiens, UniProt P09884); test: Inhibition of human alpha DNA polymerase (95 uL) activity in a solution containg […] HEPES (pH 7.5) upon incubation for 12 minutes at 26 degrees C with the compound dissolved in DMSO
T1 sequence (P09884 whole entry): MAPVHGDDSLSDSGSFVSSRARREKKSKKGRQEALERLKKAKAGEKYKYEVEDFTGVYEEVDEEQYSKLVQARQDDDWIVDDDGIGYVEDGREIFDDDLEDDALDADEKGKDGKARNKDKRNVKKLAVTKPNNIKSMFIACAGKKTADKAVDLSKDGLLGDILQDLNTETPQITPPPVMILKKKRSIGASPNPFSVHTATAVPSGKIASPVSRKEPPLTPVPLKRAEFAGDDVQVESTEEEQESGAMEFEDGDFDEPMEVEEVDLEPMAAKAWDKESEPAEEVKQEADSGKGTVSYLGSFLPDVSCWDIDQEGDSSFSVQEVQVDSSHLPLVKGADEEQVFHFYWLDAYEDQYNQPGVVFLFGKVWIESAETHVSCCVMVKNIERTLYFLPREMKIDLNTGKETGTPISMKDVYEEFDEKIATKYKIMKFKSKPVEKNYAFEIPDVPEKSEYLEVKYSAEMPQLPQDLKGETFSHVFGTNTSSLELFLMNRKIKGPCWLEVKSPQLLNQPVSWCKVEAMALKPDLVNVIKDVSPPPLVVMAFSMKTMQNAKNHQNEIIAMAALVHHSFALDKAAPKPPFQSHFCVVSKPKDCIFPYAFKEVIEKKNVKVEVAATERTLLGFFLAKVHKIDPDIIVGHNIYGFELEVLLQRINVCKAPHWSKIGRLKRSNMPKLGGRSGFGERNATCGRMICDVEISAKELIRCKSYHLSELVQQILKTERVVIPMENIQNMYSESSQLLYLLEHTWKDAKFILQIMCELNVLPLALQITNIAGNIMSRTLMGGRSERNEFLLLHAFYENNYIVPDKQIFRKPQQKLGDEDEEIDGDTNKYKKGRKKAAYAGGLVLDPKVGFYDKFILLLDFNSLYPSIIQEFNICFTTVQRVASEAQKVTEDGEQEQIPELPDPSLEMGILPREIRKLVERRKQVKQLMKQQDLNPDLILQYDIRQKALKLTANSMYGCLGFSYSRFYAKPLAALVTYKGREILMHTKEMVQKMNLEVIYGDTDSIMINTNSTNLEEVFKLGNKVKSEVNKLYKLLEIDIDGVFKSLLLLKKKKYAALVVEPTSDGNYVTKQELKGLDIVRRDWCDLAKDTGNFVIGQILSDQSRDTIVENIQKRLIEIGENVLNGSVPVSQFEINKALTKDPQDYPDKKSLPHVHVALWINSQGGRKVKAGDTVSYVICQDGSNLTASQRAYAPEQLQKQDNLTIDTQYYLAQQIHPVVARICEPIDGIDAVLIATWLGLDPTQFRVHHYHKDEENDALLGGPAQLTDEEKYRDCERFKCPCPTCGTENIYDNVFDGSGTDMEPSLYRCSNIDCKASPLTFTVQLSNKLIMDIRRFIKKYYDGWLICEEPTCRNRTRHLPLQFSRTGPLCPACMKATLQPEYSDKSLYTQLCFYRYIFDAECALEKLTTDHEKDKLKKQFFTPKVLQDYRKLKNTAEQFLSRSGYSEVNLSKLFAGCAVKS

[3] = molecular target: T2, DNA polymerase delta catalytic subunit (Homo sapiens, UniProt P28340); test: Inhibition of human delta DNA polymerase (95 uL) activity in a solution containg […] HEPES (pH 7.5) upon incubation for 12 minutes at 26 degrees C with the compound dissolved in DMSO
T2 sequence (P28340 whole entry): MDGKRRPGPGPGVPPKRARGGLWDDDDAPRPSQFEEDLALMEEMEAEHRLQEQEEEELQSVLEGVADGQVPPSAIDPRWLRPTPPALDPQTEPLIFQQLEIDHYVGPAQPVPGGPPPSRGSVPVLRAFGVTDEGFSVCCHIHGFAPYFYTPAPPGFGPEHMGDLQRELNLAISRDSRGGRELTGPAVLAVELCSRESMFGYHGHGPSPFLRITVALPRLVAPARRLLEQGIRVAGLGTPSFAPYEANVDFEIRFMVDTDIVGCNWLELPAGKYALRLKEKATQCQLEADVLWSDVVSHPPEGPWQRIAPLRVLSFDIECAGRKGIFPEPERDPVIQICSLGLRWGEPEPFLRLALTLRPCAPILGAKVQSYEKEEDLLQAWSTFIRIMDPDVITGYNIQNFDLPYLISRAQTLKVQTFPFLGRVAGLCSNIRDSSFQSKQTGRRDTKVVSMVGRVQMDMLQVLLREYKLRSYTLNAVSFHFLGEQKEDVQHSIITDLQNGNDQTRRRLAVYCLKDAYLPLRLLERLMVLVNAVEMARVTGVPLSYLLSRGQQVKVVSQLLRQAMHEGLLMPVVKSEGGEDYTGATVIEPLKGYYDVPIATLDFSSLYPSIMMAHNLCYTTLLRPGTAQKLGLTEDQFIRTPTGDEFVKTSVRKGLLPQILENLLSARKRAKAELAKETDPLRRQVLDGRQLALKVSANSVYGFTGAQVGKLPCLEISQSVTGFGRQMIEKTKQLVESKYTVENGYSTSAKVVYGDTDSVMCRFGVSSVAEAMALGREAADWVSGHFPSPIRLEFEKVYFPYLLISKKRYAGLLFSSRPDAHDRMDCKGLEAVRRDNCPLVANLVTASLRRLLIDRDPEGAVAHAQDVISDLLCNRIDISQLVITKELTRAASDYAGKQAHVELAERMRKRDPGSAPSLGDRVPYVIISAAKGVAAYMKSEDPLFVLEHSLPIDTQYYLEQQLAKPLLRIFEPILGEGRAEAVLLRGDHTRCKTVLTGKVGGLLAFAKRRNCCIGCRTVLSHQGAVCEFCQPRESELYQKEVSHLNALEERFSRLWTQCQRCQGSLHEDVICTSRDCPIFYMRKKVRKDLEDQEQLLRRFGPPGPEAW

[4] = test system: Vero; test: Antiviral activity against herpes simplex virus type 1 (KOS strain) grown on human foreskin fibroblast cells determined by vedduction in plaque formation upon incubation at 37 degrees C with the compound dissolved in DMSO until plaque were formed; assay type: functional, cell-based
Outline: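 HSV-1 KOS, about 50 PFU per well, was adsorbed for 1 h at 37 °C. The inoculum was then replaced with drug dilutions from 200-fold DMSO stocks in DMEM containing 10% FBS and 0.8% carboxymethyl cellulose. Cultures were kept at 37 °C until plaques appeared. Plaques were counted microscopically or by crystal violet staining (0.1% in 20% ethanol). IC50 came from linear regression of % inhibition relative to the uninhibited control.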

[5] = Toxicity on uninfected human foreskin fibroblast cells determined in microscopic evaluation and quantitative neutral red dye uptake assay; assay type: cell-based; settings: uninfected human foreskin fibroblast (HFF) cells
Outline: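 Uninfected cells were seeded as subconfluent monolayers and exposed to compound for 3 days. Viability was judged both by microscopic inspection and by quantitative neutral red dye uptake, giving CC50.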

Cn1cc(C(=O)NCc2ccc(Cl)cc2)c(=O)c2cc(CN3CCOCC3)sc21
IC50 [1]: 800 nM
IC50 [2]: > 40 µM
IC50 [3]: > 40 µM
IC50 [4]: 3.7 µM
CC50 [5]: > 100 µM

Cn1cc(C(=O)NCc2ccc(Cl)cc2)c(=O)c2cc(CN3CCOCC3)ccc21
IC50 [1]: 900 nM
IC50 [2]: > 40 µM
IC50 [3]: > 40 µM
IC50 [4]: 3.5 µM
CC50 [5]: > 100 µM

O=C(NCc1ccc(Cl)cc1)c1cnc2ccc(CCCO)cc2c1O
IC50 [1]: 1000 nM
IC50 [2]: > 40 µM
IC50 [3]: > 40 µM
IC50 [4]: 7.4 µM
CC50 [5]: > 100 µM
